Activity and logP data for seven compounds are collected here from ChEMBL document CHEMBL1781919, “Synthesis and anticonvulsant properties of 1-(amino-N-arylmethanethio)-3-(1-substituted benzyl-2, 3-dioxoindolin-5-yl) urea derivatives” (Eur J Med Chem, 2011).

Data set [1] deals with Mus musculus. The data set is described as follows: Neurotoxicity in mouse assessed as minimum motor impairment at 30 mg/kg, ip after 4 hrs by rotarod test. Format: toxicity, organism-based. The note with it: in vivo. More on the design: dose 30 mg/kg, route intraperitoneal. In outline: (§1)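 Rotorod test for minimal motor impairment in mice given 30, 100 or 300 mg/kg i.p. at 0.01 mL/g, using sets of one, three and one animals, at 0.5 h and 4.0 h. Animals are observed at each dose and time. Score is N/F, the number showing toxicity over the number tested.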
(In general: In the rotarod test animals must keep their balance on a rotating rod.)

Data set [2] concerns Mus musculus. Put plainly: Anticonvulsant activity in mouse assessed as protection against maximal electroshock-induced seizures at 100 mg/kg, ip after 0.5 hrs. It is filed as functional, organism-based. More on the design: dose 100 mg/kg. In outline:
(§2)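 Mouse Test 1: i.p. dosing at 0.01 mL/g. Sets of one, three and one animals receive 30, 100 and 300 mg/kg respectively, each tested at 0.5 h and 4.0 h. Score is N/F, the number of animals protected over the number tested. Screening performed by NINDS following the ADD program protocol.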

In data set [3] the test system is Mus musculus. The data set is described as follows: Anticonvulsant activity in mouse assessed as protection against maximal electroshock-induced seizures at 300 mg/kg, ip after 4 hrs. More on the design: dose 300 mg/kg. Format: functional, organism-based. The method in brief:
as §2
For orientation: Protection in the maximal electroshock model is a classic sign of anticonvulsant action.

Data set [4] relates to Mus musculus. The data set is described as follows: Neurotoxicity in mouse assessed as minimum motor impairment at 100 mg/kg, ip after 4 hrs by rotarod test. Format: toxicity, organism-based. Particulars: in vivo. More on the design: dose 100 mg/kg, route intraperitoneal. The method in brief:
as §1

Data set [5] has as its system Mus musculus. The data set is described as follows: Neurotoxicity in mouse assessed as minimum motor impairment at 300 mg/kg, ip after 0.5 hrs by rotarod test. Format: toxicity, organism-based. More on the design: dose 300 mg/kg, route intraperitoneal. Particulars: in vivo. In outline:
as §1

Data set [6] deals with Mus musculus. Put plainly: Anticonvulsant activity in mouse assessed as protection against subcutaneous pentylenetetrazole-induced seizures at 300 mg/kg, ip after 0.5 hrs. Format: functional, organism-based. On the set-up: dose 300 mg/kg.
Data set [7] concerns Mus musculus. Put plainly: Anticonvulsant activity in mouse assessed as protection against maximal electroshock-induced seizures at 100 mg/kg, ip after 4 hrs. It is filed as functional, organism-based. More on the design: dose 100 mg/kg. In outline:
as §2

Data set [8] relates to Mus musculus. Put plainly: Neurotoxicity in mouse assessed as minimum motor impairment at 30 mg/kg, ip after 0.5 hrs by rotarod test. More on the design: dose 30 mg/kg, route intraperitoneal. The note with it: in vivo. It is filed as toxicity, organism-based. In outline: as §1
Data set [9] is described as follows: Octanol-phosphate buffer partition coefficient, log P of the compound. Format: physicochemical. In outline: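 Octanol and phosphate buffer partition run at room temperature (29 °C). After separation, the phases are membrane-filtered and drug in the aqueous phase is measured by UV. PC = (Ct − Ca)/Ca, where Ct is total drug concentration and Ca is aqueous-phase concentration.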

Data set [10] concerns Mus musculus. The data set is described as follows: Anticonvulsant activity in mouse assessed as protection against maximal electroshock-induced seizures at 30 mg/kg, ip after 0.5 hrs. Format: functional, organism-based. On the set-up: dose 30 mg/kg. The method in brief:
as §2

Data set [11] has as its system Mus musculus. The data set is described as follows: Neurotoxicity in mouse assessed as minimum motor impairment at 300 mg/kg, ip after 4 hrs by rotarod test. It is filed as toxicity, organism-based. On the set-up: dose 300 mg/kg, route intraperitoneal. Particulars: in vivo. The method in brief: as §1
In data set [12] the test system is Mus musculus. Put plainly: Neurotoxicity in mouse assessed as minimum motor impairment at 100 mg/kg, ip after 0.5 hrs by rotarod test. It is filed as toxicity, organism-based. On the set-up: dose 100 mg/kg, route intraperitoneal. Particulars: in vivo. In outline:
as §1

The test system of data set [13] is Mus musculus. Put plainly: Anticonvulsant activity in mouse assessed as protection against subcutaneous pentylenetetrazole-induced seizures at 30 mg/kg, ip after 0.5 hrs. It is filed as functional, organism-based. More on the design: dose 30 mg/kg.
Data set [14] concerns Mus musculus. The data set is described as follows: Anticonvulsant activity in mouse assessed as protection against subcutaneous pentylenetetrazole-induced seizures at 30 mg/kg, ip after 4 hrs. More on the design: dose 30 mg/kg. It is filed as functional, organism-based.
In data set [15] the test system is Mus musculus. The data set is described as follows: Anticonvulsant activity in mouse assessed as protection against maximal electroshock-induced seizures at 300 mg/kg, ip after 0.5 hrs. More on the design: dose 300 mg/kg. It is filed as functional, organism-based. In outline: as §2
Data set [16] concerns Mus musculus. The data set is described as follows: Anticonvulsant activity in mouse assessed as protection against subcutaneous pentylenetetrazole-induced seizures at 100 mg/kg, ip after 4 hrs. Format: functional, organism-based. On the set-up: dose 100 mg/kg.
Data set [17] deals with Mus musculus. The data set is described as follows: Anticonvulsant activity in mouse assessed as protection against maximal electroshock-induced seizures at 30 mg/kg, ip after 4 hrs. Format: functional, organism-based. More on the design: dose 30 mg/kg. In outline:
as §2

In data set [18] the test system is Mus musculus. The data set is described as follows: Anticonvulsant activity in mouse assessed as protection against subcutaneous pentylenetetrazole-induced seizures at 100 mg/kg, ip after 0.5 hrs. Format: functional, organism-based. More on the design: dose 100 mg/kg.
For data set [19], the system named is Mus musculus. The data set is described as follows: Anticonvulsant activity in mouse assessed as protection against subcutaneous pentylenetetrazole-induced seizures at 300 mg/kg, ip after 4 hrs. It is filed as functional, organism-based. More on the design: dose 300 mg/kg.

Molecules are shown by their SMILES. The source made the active and inactive calls. No cut-off for these calls is given here.

Usually logP stands for a log measure of how a compound divides between an organic and an aqueous phase. `COc1ccccc1NC(=S)NC(=O)Nc1ccc2c(c1)C(=O)C(=O)N2Cc1ccccc1`: the Activity entry in the data set on Mus musculus [1], with Mus musculus [4], with Mus musculus [5], with Mus musculus [8], in the data set with Mus musculus [11] and with Mus musculus [12] was “Non-toxic” in each case. Also, the outcome in the data set with Mus musculus [2], with Mus musculus [6], in the data set on Mus musculus [7], with Mus musculus [10], in the data set on Mus musculus [13] and in the data set on Mus musculus [14] was inactive. The result with Mus musculus [16], in the data set on Mus musculus [17], in the data set on Mus musculus [18] and in the data set on Mus musculus [19] was inactive. Also, the result in the data set with Mus musculus [3] and with Mus musculus [15] was Active. In data set [9], this compound had a logP of 2.38.

Take `O=C(NC(=S)Nc1ccccc1Cl)Nc1ccc2c(c1)C(=O)C(=O)N2Cc1ccccc1`: the Activity result in the data set on Mus musculus [1], in the data set on Mus musculus [4], in the data set on Mus musculus [5], in the data set on Mus musculus [8], with Mus musculus [11] and with Mus musculus [12] was “Non-toxic” in each case. The result in the data set on Mus musculus [2], with Mus musculus [3], in the data set on Mus musculus [6], in the data set on Mus musculus [7], with Mus musculus [10] and in the data set with Mus musculus [13] was inactive. For the same compound, the result in the data set on Mus musculus [14], in the data set with Mus musculus [15], in the data set on Mus musculus [16], with Mus musculus [17], in the data set on Mus musculus [18] and with Mus musculus [19] was inactive. The logP in data set [9] was determined as 3.01.

On to `Cc1ccccc1NC(=S)NC(=O)Nc1ccc2c(c1)C(=O)C(=O)N2Cc1ccccc1Cl`, for which the Activity result with Mus musculus [1], in the data set with Mus musculus [4], in the data set with Mus musculus [5], in the data set with Mus musculus [8], with Mus musculus [11] and in the data set with Mus musculus [12] was “Non-toxic” throughout. Also, the result in the data set on Mus musculus [2], with Mus musculus [6], with Mus musculus [7], in the data set on Mus musculus [10], in the data set on Mus musculus [13] and with Mus musculus [14] was inactive. Moreover, the result in the data set with Mus musculus [15], in the data set on Mus musculus [16], in the data set with Mus musculus [17] and in the data set with Mus musculus [18] was inactive. Further, the outcome in the data set with Mus musculus [3] and with Mus musculus [19] was Active. For the same compound, the logP in data set [9] was 3.7.

In the case of `COc1cccc(NC(=S)NC(=O)Nc2ccc3c(c2)C(=O)C(=O)N3Cc2ccccc2Cl)c1`, the Activity result with Mus musculus [1], in the data set with Mus musculus [4], in the data set on Mus musculus [5], in the data set with Mus musculus [8], in the data set with Mus musculus [11] and in the data set with Mus musculus [12] was “Non-toxic” in each case. For the same compound, the outcome in the data set on Mus musculus [2], with Mus musculus [3], in the data set with Mus musculus [6], with Mus musculus [7], in the data set on Mus musculus [10] and with Mus musculus [13] was inactive. In addition, the outcome in the data set on Mus musculus [14], with Mus musculus [15], in the data set on Mus musculus [16], in the data set with Mus musculus [17], with Mus musculus [18] and in the data set on Mus musculus [19] was inactive. In data set [9], this compound gave a logP of 3.19.

Consider `Cc1ccccc1NC(=S)NC(=O)Nc1ccc2c(c1)C(=O)C(=O)N2Cc1ccccc1`, for which the Activity entry in the data set on Mus musculus [1], in the data set with Mus musculus [4], with Mus musculus [5], in the data set on Mus musculus [8], in the data set on Mus musculus [11] and with Mus musculus [12] was “Non-toxic” in each case. Also, the outcome with Mus musculus [2], with Mus musculus [3], with Mus musculus [6], with Mus musculus [7], in the data set with Mus musculus [10] and in the data set with Mus musculus [13] was inactive. Further, the outcome in the data set on Mus musculus [14], in the data set on Mus musculus [15], with Mus musculus [16], in the data set with Mus musculus [17], with Mus musculus [18] and in the data set with Mus musculus [19] was inactive. Further, in data set [9], the logP was found to be 2.98.

As to `Cc1ccc(NC(=S)NC(=O)Nc2ccc3c(c2)C(=O)C(=O)N3Cc2ccccc2)cc1`, the Activity result with Mus musculus [1], in the data set with Mus musculus [4], with Mus musculus [5], with Mus musculus [8], in the data set with Mus musculus [11] and in the data set with Mus musculus [12] was “Non-toxic” in each case. Further, the outcome in the data set on Mus musculus [2], in the data set with Mus musculus [3], with Mus musculus [6], with Mus musculus [7], in the data set on Mus musculus [10] and in the data set on Mus musculus [13] was inactive. The outcome in the data set with Mus musculus [14], in the data set with Mus musculus [15], in the data set on Mus musculus [16], with Mus musculus [17], with Mus musculus [18] and in the data set on Mus musculus [19] was inactive. The lipophilicity (logP) in data set [9] worked out at 2.96.

With `COc1ccccc1NC(=S)NC(=O)Nc1ccc2c(c1)C(=O)C(=O)N2Cc1ccccc1Cl`, the Activity entry in the data set with Mus musculus [1], with Mus musculus [4], in the data set on Mus musculus [5], in the data set on Mus musculus [8], in the data set on Mus musculus [11] and with Mus musculus [12] was “Non-toxic” each time. Also, the outcome in the data set with Mus musculus [2], in the data set on Mus musculus [3], in the data set with Mus musculus [6], in the data set with Mus musculus [7], in the data set with Mus musculus [10] and in the data set with Mus musculus [13] was inactive. Also, the result with Mus musculus [14], with Mus musculus [15], in the data set with Mus musculus [16], in the data set on Mus musculus [17], in the data set on Mus musculus [18] and in the data set on Mus musculus [19] was inactive. Also, in [9], the logP was found to be 3.18.
